The subject of series [1] is MDA-MB-231. Description: Antiproliferative activity against human MDA-MB-231 cells assessed as reduction in cell viability incubated for 72 hrs by MTT assay. It is filed as functional, cell-based. Particulars: MDA-MB-231, 72 h. Summed up:
(§1)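 MTT viability assay. ATCC cell lines were grown in designated medium with 10% FBS at 37 °C, 5% CO2. Cells seeded at 1500−30000 per well and incubated 24 h, then exposed to compound (0−10 μg/mL) for 72 h. MTT added for 2−4 h. Formazan dissolved in DMSO (adherent) or acidified SDS overnight (suspension), absorbance read at 570 nm. Triplicates; IC50 calculated.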
On the technique in general: Formazan colour is commonly taken as a measure of viable cells.

The test system of the next series is MDA-MB-435. Description: Antiproliferative activity against human MDA-MB-435 cells assessed as reduction in cell viability incubated for 72 hrs by MTT assay. Particulars: MDA-MB-435, 72 h. Type of series: functional, cell-based. An outline of the steps: as §1
Series [2] can be described thus: AUC (0 to infinity) in Sprague-Dawley rat at 10 mg/kg, po administered via gavage by LC-MS analysis. Details: time infinity, route oral, dose 10 mg/kg. Type of series: ADME, organism-based. Particulars: in vivo.
Series [3] has as its target Fibroblast growth factor receptor 3 (Homo sapiens, UniProt P22607). Description: Inhibition of human recombinant FGFR3 (447 to 761 residues) using poly(Glu,Tyr)4:1 as substrate incubated for 40 mins in presence of [gamma33P-ATP] by radiometric scintillation counting analysis. Summed up: (§2)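 Radiometric kinase assay run as an external profiling service, with ATP at the Km of each kinase. IC50 values are means of two independent experiments.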

Series [4] is described as follows: Inhibition of human recombinant EPHB2 A848S/K918E mutant (560 to end residues) using poly(Glu,Tyr)4:1 as substrate incubated for 40 mins in presence of [gamma33P-ATP] by radiometric scintillation counting analysis. Summed up: as §2
Series [5] has as its target Platelet-derived growth factor receptor beta (Homo sapiens, UniProt P09619). Description: Inhibition of human recombinant PDGFRbeta (557 to end residues) using poly(Glu, Tyr)4:1 as substrate incubated for 40 mins in presence of [gamma33P-ATP] by radiometric scintillation counting analysis.
Series [6] addresses Mitogen-activated protein kinase 1 (Homo sapiens, UniProt P28482). Description: Inhibition of human full length recombinant ERK2 using myelin basic protein as substrate incubated for 40 mins in presence of [gamma33P-ATP] by radiometric scintillation counting analysis.
The target of series [7] is BDNF/NT-3 growth factors receptor (Homo sapiens, UniProt Q16620). Description: Inhibition of human recombinant TRKB (455 to end residues) using poly(Glu,Tyr)4:1 as substrate incubated for 40 mins in presence of [gamma33P-ATP] by radiometric scintillation counting analysis.
For the next series, the system named is HCC1937. Description: Antiproliferative activity against human HCC1937 cells assessed as reduction in cell viability incubated for 72 hrs by MTT assay. Particulars: HCC1937, 72 h. It is filed as functional, cell-based. An outline of the steps:
as §1

A further series concerns ZR-75-1. Description: Antiproliferative activity against human ZR-75-1 cells assessed as reduction in cell viability incubated for 72 hrs by MTT assay. Type of series: functional, cell-based. Particulars: ZR-75-1, 72 h. An outline of the steps: as §1
Another series concerns PC-9. Description: Antiproliferative activity against human PC-9 cells assessed as reduction in cell viability incubated for 72 hrs by MTT assay. Type of series: functional, cell-based. Particulars: PC-9, 72 h. Summed up: as §1
Another series concerns L02. Description: Cytotoxicity against human L02 cells assessed as reduction in cell viability incubated for 72 hrs by MTT assay. Type of series: cell-based. Particulars: L02, 72 h. Summed up: as §1
Series [8] deals with MDA-MB-231. Description: Induction of apoptosis in human MDA-MB-231 cells assessed as necrotic cells at 0.01 uM incubated for 24 hrs by annexin V-FITC and propidium iodide staining based flow cytometry analysis (reference value: 0.2 %). It is filed as functional.
Series [9] concerns MDA-MB-231. Description: Induction of apoptosis in human MDA-MB-231 cells assessed as necrotic cells at 0.03 uM incubated for 24 hrs by annexin V-FITC and propidium iodide staining based flow cytometry analysis (reference value: 0.2 %). Type of series: functional.
Series [10] has as its target Proto-oncogene tyrosine-protein kinase Src (Homo sapiens) (UniProt P12931). Description: Inhibition of Src in human MDA-MB-231 cells assessed as inhibition of FAK phosphorylation at 0.1 to 0.3 uM incubated for 20 hrs by Western blot analysis. It is filed as cell-based. Particulars: dose 0.1-0.3 µM. Summed up:
(§3)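 MDA-MB-231 cells treated with a series of concentrations for 20 h at 37 °C. Cells washed with ice-cold saline and lysed in RIPA buffer with protease cocktail. Lysates cleared at 12000 rpm for 10 min at 4 °C and protein quantified by Bradford. Equal protein separated by SDS-PAGE, transferred to PVDF and probed with antibodies.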
(A western blot detects proteins with antibodies after separation by electrophoresis.)

Series [11] has as its system MDA-MB-231. Description: Inhibition of ERK phosphorylation in human MDA-MB-231 cells at 0.01 to 0.3 uM incubated for 20 hrs by Western blot analysis. Type of series: cell-based. Particulars: dose 0.01-0.3 µM. Summed up: as §3
The subject of series [12] is MDA-MB-231. Description: Antitumor activity against human MDA-MB-231 cells xenografted in SCID mouse assessed as tumor growth inhibition administered orally once daily for 21 days and measured every 3 days. It is filed as functional. Particulars: dose 10-40 mg/kg/day, time 21.0 day. An outline of the steps: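 SCID mice (5−6 weeks) injected subcutaneously with 100 μL of cells at 5 × 10^7/mL. At 150−200 mm3 mice randomized, 6 per group. Oral compounds given in water with 25% PEG400 plus 5% DMSO; paclitaxel given 10 mg/kg/week iv. Tumor volume a×b²/2 and body weight measured every 3 days. Inhibition rate (c−d)/c×100% against vehicle control.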
(In general: Xenograft models place foreign cells or tissue in a host animal.)

Series [13] concerns Mus musculus. Description: In vivo inhibition of MEK in SCID mouse xenografted with human MDA-MB-231 cells assessed as reduction in phosphorylation of MEK in tumor tissue at 40 mg/kg, po QD for 21 days by immunohistochemical analysis. It is filed as functional, organism-based. Particulars: dose 40.0 mg/kg/day, time 21.0 day. An outline of the steps:
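Tumors taken from xenografted SCID mice dosed orally at 40 mg/kg/q.d. or given control; mice euthanized at set times. Tumors formalin-fixed and paraffin-embedded, stained by immunohistochemistry for phospho-proteins, and imaged by light microscopy.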

Series [14] has as its system MDA-MB-231. Description: Induction of apoptosis in human MDA-MB-231 cells xenografted in SCID mouse assessed as increase in cleaved caspase-3 level in tumor tissue at 40 mg/kg, po QD for 21 days by immunohistochemical analysis. Type of series: functional, organism-based. Particulars: dose 40.0 mg/kg/day, time 21.0 day. An outline of the steps:
(§4)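 SCID mice carried subcutaneous MDA-MB-231 xenografts (5 × 10^6 cells in 100 μL). Oral dosing in water with 25% PEG400 and 5% DMSO began at 150–200 mm3. Tumours were removed at the end of study, formalin-fixed and paraffin-embedded, then immunostained.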

Series [15] deals with Mus musculus. Description: Reduction in CD31 expression in tumor tissue of SCID mouse xenografted with human MDA-MB-231 cells at 40 mg/kg, po QD for 21 days by immunohistochemical analysis. It is filed as functional, organism-based. Particulars: dose 40.0 mg/kg/day, time 21.0 day. An outline of the steps: as §4
Series [16] in a line: Acute toxicity in female Sprague-Dawley rat assessed as increase of body weight at 200 mg/kg, po administered as single dose and monitored every 3 days. Particulars: in vivo, 72 h. It is filed as organism-based. Summed up: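 Sprague-Dawley rats (n = 3) received a single oral dose of 200 mg/kg in sterile water with 25% (v/v) PEG400 plus 5% DMSO. Behaviour and side effects were monitored daily, and average body weight was measured every 3 days.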

A short description of series [17]: Acute toxicity in Sprague-Dawley rat assessed as histopathological changes in spleen at 100 mg/kg, po administered as single dose measured after 24 hrs by H and E staining based light microscope analysis. Type of series: organism-based. Particulars: in vivo. An outline of the steps: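 Sprague-Dawley rats received a single oral dose of 100 mg/kg in sterile water with 25% (v/v) PEG400 plus 5% DMSO. Organs were examined by histology and immunohistochemistry for pathological changes. Behaviour and side effects were checked daily.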

The source made the active and inactive calls. The calls are words filed in the database; no cut-off is given here.

Sequence of BDNF/NT-3 growth factors receptor (Q16620 whole entry): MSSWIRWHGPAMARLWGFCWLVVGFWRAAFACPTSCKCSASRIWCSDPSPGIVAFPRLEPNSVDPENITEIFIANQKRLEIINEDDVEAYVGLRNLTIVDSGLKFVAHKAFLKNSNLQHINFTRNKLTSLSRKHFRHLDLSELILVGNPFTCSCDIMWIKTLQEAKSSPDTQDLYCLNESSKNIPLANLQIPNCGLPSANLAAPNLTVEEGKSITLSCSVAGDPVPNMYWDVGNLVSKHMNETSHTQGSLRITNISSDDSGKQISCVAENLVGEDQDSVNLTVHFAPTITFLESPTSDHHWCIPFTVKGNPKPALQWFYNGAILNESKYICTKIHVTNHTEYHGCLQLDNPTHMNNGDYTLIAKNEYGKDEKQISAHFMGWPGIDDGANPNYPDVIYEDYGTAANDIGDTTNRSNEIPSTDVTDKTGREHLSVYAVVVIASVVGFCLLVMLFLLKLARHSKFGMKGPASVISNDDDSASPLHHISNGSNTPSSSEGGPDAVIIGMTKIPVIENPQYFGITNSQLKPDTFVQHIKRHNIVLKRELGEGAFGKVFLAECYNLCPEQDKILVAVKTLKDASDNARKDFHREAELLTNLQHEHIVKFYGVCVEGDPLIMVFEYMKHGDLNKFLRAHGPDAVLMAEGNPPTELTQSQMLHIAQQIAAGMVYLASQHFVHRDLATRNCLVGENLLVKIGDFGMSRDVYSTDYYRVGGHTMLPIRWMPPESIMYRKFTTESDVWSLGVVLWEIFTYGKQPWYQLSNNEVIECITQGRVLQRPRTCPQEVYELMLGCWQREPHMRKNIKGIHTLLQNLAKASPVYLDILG
Sequence of Fibroblast growth factor receptor 3 (P22607 whole entry, the tested form may be a part): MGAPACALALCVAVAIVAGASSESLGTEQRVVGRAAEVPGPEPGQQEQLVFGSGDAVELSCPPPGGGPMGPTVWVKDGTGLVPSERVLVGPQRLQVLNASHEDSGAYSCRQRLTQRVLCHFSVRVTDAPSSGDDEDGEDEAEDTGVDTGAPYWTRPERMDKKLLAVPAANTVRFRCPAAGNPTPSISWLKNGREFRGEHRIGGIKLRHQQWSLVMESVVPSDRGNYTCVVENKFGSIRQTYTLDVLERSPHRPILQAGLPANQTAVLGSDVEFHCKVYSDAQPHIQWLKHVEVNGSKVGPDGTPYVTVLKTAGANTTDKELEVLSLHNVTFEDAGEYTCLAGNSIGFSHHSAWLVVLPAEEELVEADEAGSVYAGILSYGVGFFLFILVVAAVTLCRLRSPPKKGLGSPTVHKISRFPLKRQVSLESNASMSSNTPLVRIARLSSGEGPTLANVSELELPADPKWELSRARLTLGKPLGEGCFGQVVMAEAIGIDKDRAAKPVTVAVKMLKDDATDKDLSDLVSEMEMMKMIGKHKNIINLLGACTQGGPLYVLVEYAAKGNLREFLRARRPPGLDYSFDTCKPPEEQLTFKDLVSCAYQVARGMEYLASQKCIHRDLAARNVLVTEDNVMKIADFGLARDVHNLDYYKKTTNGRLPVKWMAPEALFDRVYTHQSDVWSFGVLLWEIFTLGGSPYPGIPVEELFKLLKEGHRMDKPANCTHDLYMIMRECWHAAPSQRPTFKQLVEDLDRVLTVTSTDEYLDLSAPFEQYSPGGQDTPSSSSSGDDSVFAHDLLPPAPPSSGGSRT
Sequence of Mitogen-activated protein kinase 1 (P28482 whole entry): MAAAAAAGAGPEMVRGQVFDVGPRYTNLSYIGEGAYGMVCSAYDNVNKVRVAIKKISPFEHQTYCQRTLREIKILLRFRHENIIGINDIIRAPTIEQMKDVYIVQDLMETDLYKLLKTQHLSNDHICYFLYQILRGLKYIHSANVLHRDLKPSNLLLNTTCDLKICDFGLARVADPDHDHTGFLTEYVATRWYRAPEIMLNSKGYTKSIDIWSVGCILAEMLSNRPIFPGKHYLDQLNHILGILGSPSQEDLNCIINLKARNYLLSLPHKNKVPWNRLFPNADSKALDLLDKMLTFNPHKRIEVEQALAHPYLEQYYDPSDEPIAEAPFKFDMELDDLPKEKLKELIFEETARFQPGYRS
Sequence of Platelet-derived growth factor receptor beta (P09619 whole entry): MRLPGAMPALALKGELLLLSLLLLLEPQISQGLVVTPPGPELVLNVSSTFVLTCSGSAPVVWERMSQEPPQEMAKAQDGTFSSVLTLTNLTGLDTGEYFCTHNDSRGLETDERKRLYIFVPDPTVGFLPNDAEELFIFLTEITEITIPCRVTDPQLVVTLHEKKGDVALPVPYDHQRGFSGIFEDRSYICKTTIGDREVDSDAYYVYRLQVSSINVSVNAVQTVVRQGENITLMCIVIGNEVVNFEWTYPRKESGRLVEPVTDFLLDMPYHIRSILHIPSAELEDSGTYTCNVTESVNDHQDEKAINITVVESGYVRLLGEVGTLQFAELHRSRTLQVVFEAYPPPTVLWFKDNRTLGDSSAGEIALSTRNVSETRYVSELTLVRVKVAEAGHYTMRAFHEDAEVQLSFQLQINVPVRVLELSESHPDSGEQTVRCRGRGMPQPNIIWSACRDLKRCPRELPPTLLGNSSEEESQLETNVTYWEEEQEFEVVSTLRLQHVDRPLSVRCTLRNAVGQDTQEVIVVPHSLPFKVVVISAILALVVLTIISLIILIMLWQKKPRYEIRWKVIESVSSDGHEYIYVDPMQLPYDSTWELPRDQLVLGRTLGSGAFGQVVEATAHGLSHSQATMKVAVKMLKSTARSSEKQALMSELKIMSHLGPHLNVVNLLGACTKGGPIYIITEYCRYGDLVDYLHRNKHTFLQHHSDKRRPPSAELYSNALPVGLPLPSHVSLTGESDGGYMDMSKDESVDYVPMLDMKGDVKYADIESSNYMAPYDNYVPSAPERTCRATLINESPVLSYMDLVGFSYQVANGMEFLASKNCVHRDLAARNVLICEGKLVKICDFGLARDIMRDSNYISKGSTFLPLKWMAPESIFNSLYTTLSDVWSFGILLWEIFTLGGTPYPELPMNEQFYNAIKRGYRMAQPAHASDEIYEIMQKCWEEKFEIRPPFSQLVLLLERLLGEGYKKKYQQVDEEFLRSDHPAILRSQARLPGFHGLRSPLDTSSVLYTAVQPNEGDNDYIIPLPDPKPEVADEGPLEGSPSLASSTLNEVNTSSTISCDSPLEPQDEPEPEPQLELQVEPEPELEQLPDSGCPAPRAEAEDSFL
Sequence of Proto-oncogene tyrosine-protein kinase Src (Homo sapiens) (P12931 2-536 limits assumed): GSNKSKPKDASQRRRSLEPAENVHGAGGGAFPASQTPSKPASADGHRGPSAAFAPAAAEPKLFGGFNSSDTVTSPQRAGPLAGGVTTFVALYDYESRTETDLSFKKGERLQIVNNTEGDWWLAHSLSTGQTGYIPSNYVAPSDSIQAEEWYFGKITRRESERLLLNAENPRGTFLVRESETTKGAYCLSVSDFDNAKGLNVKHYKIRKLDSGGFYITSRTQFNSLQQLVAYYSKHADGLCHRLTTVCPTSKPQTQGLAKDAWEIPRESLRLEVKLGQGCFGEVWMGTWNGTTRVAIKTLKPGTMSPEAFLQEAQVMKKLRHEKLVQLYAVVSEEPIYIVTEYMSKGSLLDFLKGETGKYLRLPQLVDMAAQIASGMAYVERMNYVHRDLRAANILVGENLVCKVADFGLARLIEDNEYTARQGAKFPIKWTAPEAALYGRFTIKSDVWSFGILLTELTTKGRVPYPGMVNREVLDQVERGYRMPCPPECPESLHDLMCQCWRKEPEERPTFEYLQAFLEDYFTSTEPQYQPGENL

For `Cc1ccc(NC(=O)c2ccc(C)c(C(F)(F)F)c2)cc1C#Cc1nn([C@H]2CC[C@H](O)CC2)c2ncnc(N)c12`, the IC50 (commonly the midpoint of a concentration-inhibition curve) with MDA-MB-231 [1] is 30 nM; in the series with MDA-MB-435 it was 8 nM; in series [3] it was 120 nM; in [4] it was 33 nM; in series [5], greater than 10000 nM; in series [6] it was greater than 10000 nM. The IC50 was 899 nM in [7]; 455 nM in the series on HCC1937; 10000 nM in the series on ZR-75-1; 152 nM in the series on PC-9; greater than 10000 nM in the series on L02. In series [2], the AUC(0-inf) (usually the area under the concentration-time curve extrapolated to infinity) was determined as 2950 ng·h/mL. Besides, the Activity is 0.42% in the series with MDA-MB-231 [8]; 2.42% with MDA-MB-231 [9]; “Dose-dependent effect” in the series with MDA-MB-231 [12]; “Non-Toxic” in series [16]; “Non-Toxic” in series [17]. Besides, the inhibition entry (in series [10]; in the series with MDA-MB-231 [11]; in the series with Mus musculus [13]; in the series with Mus musculus [15]) was “Active” each time. Further, in the series with MDA-MB-231 [14], the outcome was Active.

The record behind these values is ChEMBL document CHEMBL4765233, “From Lead to Drug Candidate: Optimization of 3-(Phenylethynyl)-1H-pyrazolo[3,4-d]pyrimidin-4-amine Derivatives as Agents for the Treatment of Triple Negative Breast Cancer” (J Med Chem, 2016).
